Here are results for 2 compounds from ChEMBL document CHEMBL1152451 (J Med Chem, 2009).

Holding throughout (type): ADME, organism-based
A short description of series [1]: Drug level in spontaneously hypersensitive rat at 300 mg/kg, po qd for 8 days measured after 4 hrs post dose. Also noted: dose 300 mg/kg, route oral. The following applies: spontaneously hypersensitive rat (SHR), in vivo, read-out: Drug uptake.
Series [2] is described as follows: Drug level in spontaneously hypersensitive rat at 300 mg/kg, po qd for 8 days measured after 24 hrs post dose. Set-up: dose 300 mg/kg, route oral. The following applies: spontaneously hypersensitive rat (SHR), in vivo, read-out: Drug uptake.
Series [3] has as its system Rattus norvegicus. Nature of the series: Increase in endogenous 14,15-EET/DHET ratio in spontaneously hypersensitive rat kidney at 300 mg/kg, po for 8 days by LC/MS/MS analysis. Also noted: dose 300 mg/kg, route oral. The following applies: in vivo, 192 h. The gist of the method: (§1)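 SHRs given daily oral doses, with kidneys analysed for endogenous epoxide/diol ratios and for 20-HETE. A parallel PK group of SHRs was sampled on the eighth day of dosing at 4 and 24 h postdose.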

The test system of series [4] is Rattus norvegicus. Nature of the series: Increase in endogenous 20-HETE level in spontaneously hypersensitive rat kidney at 300 mg/kg, po for 8 days by LC/MS/MS analysis. Also noted: dose 300 mg/kg, route oral. The following applies: in vivo, 192 h. The gist of the method: as §1
The nature of series [5]: Bioavailability in spontaneously hypersensitive rat at 1 mg/kg, iv and 2 mg/kg, po. Particulars: spontaneously hypersensitive rat (SHR), in vivo.
The nature of series [6]: Clearance in spontaneously hypersensitive rat at 1 mg/kg, iv and 2 mg/kg, po. Particulars: spontaneously hypersensitive rat (SHR), in vivo.
The nature of series [7]: Volume of distribution at steady state in spontaneously hypersensitive rat at 1 mg/kg, iv and 2 mg/kg, po. The following applies: spontaneously hypersensitive rat (SHR), in vivo, read-out: Vdss.
The nature of series [8]: Half life in spontaneously hypersensitive rat at 1 mg/kg, iv and 2 mg/kg, po. Particulars: spontaneously hypersensitive rat (SHR), in vivo.

For `O=C(N[C@@H]1C[C@H]1c1ccccc1)N1CCC(c2nc(-c3ccccn3)no2)CC1`, in series [1], the concentration at 4 h came to 35 µM. Also, in series [2], the concentration at 24 h came to 20 µM. In addition, the “fold change (FC)” value in the series with Rattus norvegicus [3] was 2; in the series on Rattus norvegicus [4], 2.5.

Broadly, the bioavailability is the share of a dose that reaches the circulation, judged against a reference dose that is usually intravenous. In general, half-life refers to the time in which the quantity being followed falls by half. A lower half-life goes with fast loss. The compound `O=C(NC1CC1c1ccccc1)N1CCC(c2nc(-c3ccccn3)no2)CC1` (stereo in doubt; 2d) registered a bioavailability in series [5] of 77%. The clearance in series [6] turned out to be 29 mL/min/kg. The Vd in series [7] came to 2.7 L/kg. Besides, the half-life in series [8] is 84 min.
